Laboratory results taken from ChEMBL document CHEMBL1255404, “Spread of OXA-48-encoding plasmid in Turkey and beyond” (2010).
Converted amounts (≈) assume the structure as drawn.

Experiments:
Type in all cases: functional
[1] = system: Klebsiella pneumoniae; test: Antimicrobial activity against Klebsiella pneumoniae isolate KpL expressing beta-lactamase OXA-48 by Etest method
[2] = system: Klebsiella pneumoniae; test: Antimicrobial activity against Klebsiella pneumoniae isolate Kp11978 expressing beta-lactamase OXA-48, SHV-2a and TEM-1 by Etest method
[3] = system: Escherichia coli; test: Antimicrobial activity against Escherichia coli isolate J53 harboring pA-1 containing beta-lactamase OXA-48 located within transposon Tn1999 by Etest method
How it was run: (§1)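 β-Lactam MICs read with Etest strips. Strains are E. coli J53 recipient and J53 transconjugants carrying OXA-48-positive plasmids recovered from clinical enterobacterial isolates.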

[4] = system: Klebsiella pneumoniae; test: Antimicrobial activity against Klebsiella pneumoniae isolate KpB expressing OXA-48 and CTX-M-15 by Etest method
[5] = system: Escherichia coli; test: Antimicrobial activity against Escherichia coli isolate J53 harboring pBb containing beta-lactamase OXA-48 located within transposon Tn1999.2 by Etest method; how it was run: as §1
[6] = system: Klebsiella pneumoniae; test: Antimicrobial activity against Klebsiella pneumoniae isolate Kp3A expressing beta-lactamase OXA-48 by Etest method
How it was run: (§2)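 MICs of β-lactams read from Etest strips. The test organisms are carbapenem-resistant, OXA-48-positive clinical Enterobacteriaceae isolates recovered from Turkey, Lebanon, Egypt, France and Belgium.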

[7] = system: Escherichia coli; test: Antimicrobial activity against Escherichia coli isolate J53 harboring p3A containing beta-lactamase OXA-48 located within transposon Tn1999 by Etest method; how it was run: as §1
[8] = system: Klebsiella pneumoniae; test: Antimicrobial activity against Klebsiella pneumoniae isolate Kp4A expressing beta-lactamase OXA-48 and CTX-M-15 by Etest method
[9] = system: Klebsiella pneumoniae; test: Antimicrobial activity against Klebsiella pneumoniae isolate Kp5A expressing beta-lactamase OXA-48 and SHV-5 by Etest method
[10] = system: Klebsiella pneumoniae; test: Antimicrobial activity against Klebsiella pneumoniae isolate Kp6A expressing beta-lactamase OXA-48 and TEM-150 by Etest method
[11] = system: Escherichia coli; test: Antimicrobial activity against Escherichia coli isolate J53 harboring p4A containing beta-lactamase OXA-48 located within transposon Tn1999 by Etest method; how it was run: as §1
[12] = system: Escherichia coli; test: Antimicrobial activity against Escherichia coli isolate J53 harboring p5A containing beta-lactamase OXA-48 located within transposon Tn1999 by Etest method; how it was run: as §1
[13] = system: Escherichia coli; test: Antimicrobial activity against Escherichia coli isolate J53 harboring p6A containing beta-lactamase OXA-48 located within transposon Tn1999 by Etest method; how it was run: as §1
[14] = system: Klebsiella pneumoniae; test: Antimicrobial activity against Klebsiella pneumoniae isolate Kp7A expressing beta-lactamase OXA-48 by Etest method; how it was run: as §2
[15] = system: Escherichia coli; test: Antimicrobial activity against Escherichia coli isolate J53 harboring p7A containing beta-lactamase OXA-48 located within transposon Tn1999 by Etest method; how it was run: as §1
[16] = system: Klebsiella pneumoniae; test: Antimicrobial activity against Klebsiella pneumoniae isolate KpI-1 expressing beta-lactamase OXA-48 and CTX-M-15 by Etest method
[17] = system: Klebsiella pneumoniae; test: Antimicrobial activity against Klebsiella pneumoniae isolate KpI-2 expressing beta-lactamase OXA-48 and CTX-M-15 by Etest method
[18] = system: Escherichia coli; test: Antimicrobial activity against Escherichia coli isolate J53 harboring pI-1 containing beta-lactamase OXA-48 located within transposon Tn1999.2 by Etest method; how it was run: as §1
[19] = system: Escherichia coli; test: Antimicrobial activity against Escherichia coli isolate J53 harboring pI-2 containing beta-lactamase OXA-48 located within transposon Tn1999.2 by Etest method; how it was run: as §1
[20] = system: Klebsiella pneumoniae; test: Antimicrobial activity against Klebsiella pneumoniae isolate KpBIC expressing beta-lactamase OXA-48 by Etest method; how it was run: as §2
[21] = system: Escherichia coli; test: Antimicrobial activity against Escherichia coli isolate TOP10 harboring pBIC containing beta-lactamase OXA-48 located within transposon Tn1999.2 by Etest method
How it was run: (§3)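 β-Lactam MICs read with Etest strips. Strains are E. coli TOP10 host and TOP10 transformants made with plasmid DNA extract when conjugation failed. Transformants were selected on LB agar with ticarcillin 50 μg/ml.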

[22] = system: Klebsiella pneumoniae; test: Antimicrobial activity against Klebsiella pneumoniae isolate KpE expressing beta-lactamase OXA-48 and CTX-M-15 by Etest method
[23] = system: Escherichia coli; test: Antimicrobial activity against Escherichia coli isolate J53 harboring pE containing beta-lactamase OXA-48 located within transposon Tn1999.2 by Etest method; how it was run: as §1
[24] = system: Klebsiella pneumoniae; test: Antimicrobial activity against Klebsiella pneumoniae isolate KpBEL expressing beta-lactamase OXA-48 by Etest method; how it was run: as §2
[25] = system: Escherichia coli; test: Antimicrobial activity against Escherichia coli isolate J53 harboring pBEL containing beta-lactamase OXA-48 located within transposon Tn1999.2 by Etest method; how it was run: as §1
[26] = system: Escherichia coli; test: Antimicrobial activity against Escherichia coli isolate J53 harboring pL containing beta-lactamase OXA-48 located within transposon Tn1999.2 by Etest method; how it was run: as §1
[27] = system: Providencia rettgeri; test: Antimicrobial activity against Providencia rettgeri isolate expressing beta-lactamase OXA-48 and TEM-101 by Etest method
[28] = system: Escherichia coli; test: Antimicrobial activity against Escherichia coli isolate TOP10 harboring pPR containing beta-lactamase and TEM-101 by Etest method; how it was run: as §3
[29] = system: Enterobacter cloacae; test: Antimicrobial activity against Enterobacter cloacae isolate 1 expressing beta-lactamase OXA-48 and SHV-5 by Etest method
[30] = system: Escherichia coli; test: Antimicrobial activity against Escherichia coli isolate J53 harboring pEnc1 containing beta-lactamase OXA-48 located within transposon Tn1999 by Etest method; how it was run: as §1
[31] = system: Enterobacter cloacae; test: Antimicrobial activity against Enterobacter cloacae isolate 2 expressing beta-lactamase OXA-48 and SHV-5 by Etest method
[32] = system: Escherichia coli; test: Antimicrobial activity against Escherichia coli isolate J53 harboring pEnc2 containing beta-lactamase OXA-48 located within transposon Tn1999 by Etest method; how it was run: as §1
[33] = system: Citrobacter freundii; test: Antimicrobial activity against Citrobacter freundii isolate expressing beta-lactamase OXA-48 by Etest method
[34] = system: Escherichia coli; test: Antimicrobial activity against Escherichia coli isolate J53 harboring pCF containing beta-lactamase OXA-48 located within transposon Tn1999 by Etest method; how it was run: as §1
[35] = system: Escherichia coli; test: Antimicrobial activity against Escherichia coli isolate A expressing beta-lactamase OXA-48 and TEM-150 by Etest method
[36] = system: Escherichia coli; test: Antimicrobial activity against Escherichia coli isolate J53 harboring pEcA containing beta-lactamase OXA-48 located within transposon Tn1999.2 by Etest method; how it was run: as §1
[37] = system: Escherichia coli; test: Antimicrobial activity against Escherichia coli isolate J53 by Etest method; how it was run: as §1
[38] = system: Escherichia coli; test: Antimicrobial activity against Escherichia coli isolate TOP10 by Etest method; how it was run: as §3

SMILES: C[C@@H](O)[C@H]1C(=O)N2C(C(=O)O)=C(S[C@@H]3CN[C@H](C(=O)Nc4cccc(C(=O)O)c4)C3)[C@H](C)[C@H]12
- MIC [1]: > 16 µg/mL
- MIC [2]: 64 µg/mL (≈ 135 µM)
- MIC [3]: 0.19 µg/mL (≈ 0.4 µM)
- MIC [4]: > 32 µg/mL
- MIC [5]: 0.25 µg/mL (≈ 0.526 µM)
- MIC [6]: > 32 µg/mL
- MIC [7]: 0.25 µg/mL (≈ 0.526 µM)
- MIC [8]: > 32 µg/mL
- MIC [9]: > 32 µg/mL
- MIC [10]: > 32 µg/mL
- MIC [11]: 0.12 µg/mL (≈ 0.252 µM)
- MIC [12]: 0.12 µg/mL (≈ 0.252 µM)
- MIC [13]: 0.12 µg/mL (≈ 0.252 µM)
- MIC [14]: > 32 µg/mL
- MIC [15]: 0.19 µg/mL (≈ 0.4 µM)
- MIC [16]: 24 µg/mL (≈ 50.5 µM)
- MIC [17]: 24 µg/mL (≈ 50.5 µM)
- MIC [18]: 0.25 µg/mL (≈ 0.526 µM)
- MIC [19]: 0.25 µg/mL (≈ 0.526 µM)
- MIC [20]: 2 µg/mL (≈ 4.21 µM)
- MIC [21]: 0.5 µg/mL (≈ 1.05 µM)
- MIC [22]: 3 µg/mL (≈ 6.31 µM)
- MIC [23]: 3 µg/mL (≈ 6.31 µM)
- MIC [24]: 4 µg/mL (≈ 8.41 µM)
- MIC [25]: 2 µg/mL (≈ 4.21 µM)
- MIC [26]: 4 µg/mL (≈ 8.41 µM)
- MIC [27]: > 32 µg/mL
- MIC [28]: 0.75 µg/mL (≈ 1.58 µM)
- MIC [29]: 0.5 µg/mL (≈ 1.05 µM)
- MIC [30]: 0.125 µg/mL (≈ 0.263 µM)
- MIC [31]: 0.75 µg/mL (≈ 1.58 µM)
- MIC [32]: 0.19 µg/mL (≈ 0.4 µM)
- MIC [33]: > 32 µg/mL
- MIC [34]: 0.25 µg/mL (≈ 0.526 µM)
- MIC [35]: > 32 µg/mL
- MIC [36]: 0.25 µg/mL (≈ 0.526 µM)
- MIC [37]: 0.06 µg/mL (≈ 0.126 µM)
- MIC [38]: 0.06 µg/mL (≈ 0.126 µM)
